13 compounds from ChEMBL document CHEMBL4184121, “Semisynthesis, cytotoxicity, antimalarial evaluation and structure-activity relationship of two series of triterpene derivatives” (Bioorg Med Chem Lett, 2018) can be followed below.

The nature of series [1]: Cytotoxicity against human HepG2 cells after 72 hrs by MTT assay. The class given is cell-based. In outline: (§1)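 VERO (ATCC CCL-81) and HepG2 (ATCC HB-8065) cells were exposed for 24, 48 or 72 h to an […] dilution series from 400 to 1.56 μM. CC50 was taken from the concentration–response curve. Triplicates, with at least three independent cultures (n = 3).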
For orientation: Tetrazolium dyes change colour on reduction, which living cells bring about.

Another series deals with Plasmodium falciparum. Briefly: Antiplasmodial activity against chloroquine-resistant Plasmodium falciparum W2 infected in human erythrocytes. Type of series: functional, organism-based. In outline: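 P. falciparum W2 grown in fresh human O+ erythrocytes at 2% hematocrit in complete medium, 37 °C. Compounds tested over a 100–3.12 µM dilution series. IC50 estimated from the dose-response curve relative to drug-free control wells (100% parasite viability). Artemisinin run in parallel as control. Triplicates, at least three independent cultures (n = 3).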

The nature of series [2]: Cytotoxicity against African green monkey Vero cells after 72 hrs by MTT assay. The class given is cell-based. Particulars: chlorocebus sabaeus. The essentials: as §1
Series [3] can be described thus: Selectivity index, ratio of CC50 for human HepG2 cells to IC50 for chloroquine-resistant Plasmodium falciparum W2. The class given is toxicity. Particulars: read-out: Ratio CC50/IC50. In outline:
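SI = HepG2 CC50 / W2 IC50. CC50 came from HepG2 growth inhibition over a 400–1.56 µM dilution series, read at 24, 48 and 72 h. IC50 came from the W2 erythrocyte assay (100–3.12 µM range). Triplicates, at least three independent cultures.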

A value given as a limit tells only on which side of the number the result lay.

One may read the CC50 as the concentration at which the toxic effect on the cells reaches its halfway point. One may read the IC50 as the concentration at which inhibition is half-maximal. With `C=C(C)[C@@H]1CC[C@]2(C(=O)OC)CC[C@]3(C)[C@H](CC[C@@H]4[C@@]5(C)CC[C@H](OC(=O)C(C)C)C(C)(C)[C@@H]5CC[C@]43C)[C@@H]12`, the CC50 at 72 h in series [1] and in series [2] was greater than 400 µM each time. The compound further displayed an IC50 in the series with Plasmodium falciparum greater than 100 µM.
With `C[C@H]1[C@H](C)CC[C@]2(C(=O)O)CC[C@]3(C)C(=CC[C@@H]4[C@@]5(C)CC[C@H](O)C(C)(C)[C@@H]5CC[C@]43C)[C@H]12` [URSOLIC ACID], the CC50 at 72 h in series [1] was found to be 114 µM; in series [2], 99.9 µM. The same compound returned an IC50 with Plasmodium falciparum of 50.6 µM. For the same compound, the selectivity ratio in series [3] came out at 2.24.
For `C=C(C)[C@@H]1CC[C@]2(C(=O)n3ccnc3)CC[C@]3(C)[C@H](CC[C@@H]4[C@@]5(C)CC[C@H](OC(C)=O)C(C)(C)[C@@H]5CC[C@]43C)[C@@H]12` the same measures were greater than 400 µM, greater than 400 µM, 8.9 µM and greater than 44.9.
As to `C[C@H]1[C@H](C)CC[C@]2(C(=O)O)CC[C@]3(C)C(=CC[C@@H]4[C@@]5(C)CCC(=O)C(C)(C)[C@@H]5CC[C@]43C)[C@H]12` [URSONIC ACID], the CC50 at 72 h in series [1] and in series [2] was greater than 400 µM each time. In the series on Plasmodium falciparum, this compound displayed an IC50 of 24.3 µM. In addition, the selectivity ratio in series [3] was greater than 16.5.
Consider `C=C(C)[C@@H]1CC[C@]2(C(=O)OC)CC[C@]3(C)[C@H](CC[C@@H]4[C@@]5(C)CC[C@H](OC(C)=O)C(C)(C)[C@@H]5CC[C@]43C)[C@@H]12`, for which the CC50 at 72 h in series [1] and in series [2] was greater than 400 µM each time. The IC50 in the series on Plasmodium falciparum was greater than 100 µM.
For `C=C(C)[C@@H]1CC[C@]2(C(=O)OC)CC[C@]3(C)[C@H](CC[C@@H]4[C@@]5(C)CC[C@H](OC(=O)CCC)C(C)(C)[C@@H]5CC[C@]43C)[C@@H]12`, the CC50 at 72 h in series [1] and in series [2] was greater than 400 µM throughout. In the series on Plasmodium falciparum, this compound showed an IC50 greater than 100 µM.
For `COC(=O)[C@]12CC[C@@H](C)[C@H](C)[C@H]1C1=CC[C@@H]3[C@@]4(C)CCC(=O)C(C)(C)[C@@H]4CC[C@@]3(C)[C@]1(C)CC2`, the CC50 at 72 h in series [1] and in series [2] was greater than 400 µM in each case. The IC50 in the series on Plasmodium falciparum is greater than 100 µM.
For the compound `C=C(C)[C@@H]1CC[C@]2(C(=O)OC)CC[C@]3(C)[C@H](CC[C@@H]4[C@@]5(C)CCC(=O)C(C)(C)[C@@H]5CC[C@]43C)[C@@H]12` [METHYL BETULONATE], the CC50 at 72 h in series [1] and in series [2] was greater than 400 µM throughout. This compound displayed an IC50 in the series on Plasmodium falciparum greater than 100 µM.
Regarding `COC(=O)[C@]12CC[C@@H](C)[C@H](C)[C@H]1C1=CC[C@@H]3[C@@]4(C)CC[C@H](OC(C)=O)C(C)(C)[C@@H]4CC[C@@]3(C)[C@]1(C)CC2`, the CC50 at 72 h in series [1] and in series [2] was greater than 400 µM in each case. Moreover, in the series with Plasmodium falciparum, the IC50 was greater than 100 µM.
For `CCCC(=O)O[C@H]1CC[C@]2(C)[C@H]3CC=C4[C@@H]5[C@@H](C)[C@H](C)CC[C@]5(C(=O)OC)CC[C@@]4(C)[C@]3(C)CC[C@H]2C1(C)C`, the half-maximal cytotoxic concentration (CC50) at 72 h in series [1] and in series [2] was greater than 400 µM each time. Also, the IC50 in the series on Plasmodium falciparum is greater than 100 µM.
With `C[C@@H]1CC[C@H]2[C@@H](C)C(=O)O[C@@H]3O[C@@]4(C)CC[C@@H]1[C@]32OO4` [ARTEMISININ], the midpoint of inhibition in the series on Plasmodium falciparum, the IC50, lay at 0.0163 µM.
`COC(=O)[C@]12CC[C@@H](C)[C@H](C)[C@H]1C1=CC[C@@H]3[C@@]4(C)CC[C@H](OC(=O)C(C)C)C(C)(C)[C@@H]4CC[C@@]3(C)[C@]1(C)CC2`: the CC50 at 72 h in series [1] and in series [2] was greater than 400 µM each time. Also, the IC50 in the series on Plasmodium falciparum is greater than 100 µM.
For `CC(C)C(=O)O[C@H]1CC[C@]2(C)[C@H]3CC=C4[C@@H]5[C@@H](C)[C@H](C)CC[C@]5(C(=O)O)CC[C@@]4(C)[C@]3(C)CC[C@H]2C1(C)C`, the CC50 at 72 h in series [1] and in series [2] was greater than 400 µM in each case. Further, the IC50 in the series with Plasmodium falciparum is greater than 100 µM.
